# Entries after “also recorded” stand apart in the source; their conditions may differ. Like-named read-outs stand apart in the source and are kept apart here. Marks after values point to notes of the source that are not given here.
# What was measured:
# [1] = system: patients with type 2 diabetes mellitus; format: in vivo, human; details: 24 weeks, median (2.5th, 97.5th percentile)
# [2] = system: patients with type 2 diabetes mellitus; assay: Exposure–response analysis for safety/tolerability; format: in vivo, human; details: empagliflozin therapy compared with placebo-treated patients; OR (95% CI)
# Summary of the method: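 Logistic regression (R glm, binomial, logit link) of dichotomous patient-level adverse-event endpoints, each counted as any event during study. Endpoints: confirmed hypoglycemia (plasma glucose <3.9 mM and/or assistance required), and UTI, genital infection and volume depletion defined by 73, 89 and 8 preferred terms. Covariates enter additively with steady-state AUC relative to reference. Odds ratios computed for empagliflozin treatment.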
# [3] = Population pharmacokinetic analysis; format: in vivo, human
# Summary of the method: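 NONMEM 7.2 two-compartment model with lagged first-order absorption (lag fixed at 0.5 h) and first-order elimination. Fitted to 12,503 plasma concentrations from 2761 patients given oral doses of 1–100 mg once daily in ten Phase I–III studies; placebo excluded and first-hour samples dropped. eGFR by the MDRD formula, with a reference patient at eGFR 100 mL/min/1.73 m2. Bootstrap precision check.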
# [4] = system: patients with type 2 diabetes mellitus; details: cited from earlier work; for Placebo-corrected reduction in HbA1c / Reduction in FPG: Phase III
# [5] = Japanese patients with T2DM and renal impairment; subjects with renal impairment; cited from earlier work
# [6] = system: patients with type 2 diabetes mellitus; assay: Exposure–response analysis for efficacy; format: in vivo, human; details: for Target of the maximal response for FPG and HbA1c obtained: after 24 weeks
# Summary of the method: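 NONMEM population PK/PD turnover model fitted to 25,361 FPG and 22,012 HbA1c values from 4065 patients, placebo arms included, in three Phase II and four Phase III trials of ≥12 weeks. AUCss drives FPG elimination through a non-linear Emax term, and FPG changes drive HbA1c production. Steady-state baseline assumed. Covariates on Gmax include eGFR and baseline FPG. Precision checked by bootstrap.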
# [7] = eGFR 15 mL/min/1.73 m^2 vs reference patient with eGFR 100 mL/min/1.73 m^2
compound,measurement,setting,value
OC[C@H]1O[C@@H](c2ccc(Cl)c(Cc3ccc(O[C@H]4CCOC4)cc3)c2)[C@H](O)[C@@H](O)[C@@H]1O [empagliflozin],"Median change from baseline in glycated hemoglobin, Observed","[1]; 10 mg, eGFR 30–60 mL/min/1.73 m^2 (study 10), five patients","−0.90 (−1.81, 0.12)^a"
same,"Median change from baseline in glycated hemoglobin, Observed","[1]; 10 mg, eGFR 45–60 mL/min/1.73 m^2 (study 10), five patients","−0.90 (−1.81, 0.12)^a"
same,"Median change from baseline in glycated hemoglobin, Observed","[1]; 10 mg, eGFR 60–90 mL/min/1.73 m^2 (study 10)","−0.40 (−1.70, 0.76)"
same,"Median change from baseline in glycated hemoglobin, Observed","[1]; 10 mg, elderly (75–85 years)","−0.65 (−2.44, 0.40)"
same,"Median change from baseline in glycated hemoglobin, Observed","[1]; 25 mg, eGFR 30–45 mL/min/1.73 m^2 (study 10)","−0.30 (−1.83, 1.43)"
same,"Median change from baseline in glycated hemoglobin, Observed","[1]; 25 mg, eGFR 30–60 mL/min/1.73 m^2 (study 10)","−0.40 (−2.00, 1.25)"
same,"Median change from baseline in glycated hemoglobin, Observed","[1]; 25 mg, eGFR 45–60 mL/min/1.73 m^2 (study 10)","−0.40 (−1.97, 0.88)"
same,"Median change from baseline in glycated hemoglobin, Observed","[1]; 25 mg, eGFR 60–90 mL/min/1.73 m^2 (study 10)","−0.70 (−1.64, 0.90)"
same,"Median change from baseline in glycated hemoglobin, Observed","[1]; 25 mg, elderly (75–85 years)","−0.50 (−2.03, 0.60)"
same,OR for UTI,[2],"0.941 (0.687, 1.29)"
same,OR for genital infection,[2],"5.08 (2.77, 9.34)"
same,OR for hypoglycemia,[2],"1.11 (0.811, 1.52)"
same,OR for volume depletion,[2],"1.44 (0.517, 4.01)"
same,Increase in typical AUCss,[3]; [7],88.1%
same,Reduction in CL/F,[3]; [7],46.8%
same,Increase in typical AUCss,[3]; eGFR 30 mL/min/1.73 m^2 vs reference patient with eGFR 100 mL/min/1.73 m^2,49.2%
same,Increase in typical AUCss,[3]; eGFR 60 mL/min/1.73 m^2 vs reference patient with eGFR 100 mL/min/1.73 m^2,18.5%
same,Increase in mean AUCss,[3]; eGFR ≥60 mL/min/1.73 m^2 vs reference eGFR 100 mL/min/1.73 m^2,≤ 20%
same,Vd/F,"[3]; human, plasma, oral",3.14 L
same,Increase in exposure (AUCss) in renal impairment,[3]; patients with (severe) renal impairment,less than twofold increase in exposure; also recorded: increased less than twofold; also recorded: increase in exposure less than twofold
same,first-order ka,[3]; typical value given the reference covariates,0.196 L/h
same,Placebo-corrected reduction in HbA1c,"[4]; add-on therapy, 10 mg",−0.4% to −0.7%
same,Reduction in FPG,"[4]; add-on therapy, 10 mg",−0.9 to −1.5 mM
same,Placebo-corrected reduction in HbA1c,"[4]; add-on therapy, 25 mg",−0.5% to −0.7%
same,Reduction in FPG,"[4]; add-on therapy, 25 mg",−1.2 to −1.8 mM
same,Placebo-corrected reduction in HbA1c,"[4]; monotherapy, 10 mg",−0.7%
same,Reduction in FPG,"[4]; monotherapy, 10 mg",-1.7 mM
same,Placebo-corrected reduction in HbA1c,"[4]; monotherapy, 25 mg",−0.9%
same,Reduction in FPG,"[4]; monotherapy, 25 mg",-2.0 mM
same,Effect on HbA1c as add-on to existing antidiabetic therapy,[4]; patients with T2DM and stage 2 or 3 CKD,significant reductions in HbA1c
same,Effect on HbA1c,[4]; patients with severe renal impairment (stage 4 CKD),no reduction in HbA1c was observed
same,Increase in exposure for patients with renal impairment,[5],less than twofold
same,Target of the maximal response for FPG and HbA1c obtained,[6]; once daily dose of approximately 10 mg,80%
same,Target of the maximal response for FPG and HbA1c obtained,[6]; once daily dose of approximately 25 mg,90%
same,Efficacy (effect on FPG) maintained in renal impairment,[6]; eGFR as low as 30 mL/min/1.73 m^2,nearly half the maximal effect
same,Once daily dose whose median exposure corresponds to AUC50,[6]; once daily dose,around 3 mg

# Reference: article PMC5014782 (Diabetes Therapy, 2016)
